Measured values published in ChEMBL document CHEMBL1221342, “Synthesis and in vitro antitumor activity of new 4,5-dihydropyrazole derivatives” (Bioorg Med Chem, 2010).

Columns and labels:
NCI-H522 = test: Growth inhibition of human NCI-H522 cells after 48 hrs by SRB assay; assay type: functional; details: NCI-H522, 48 h
Procedure, shortened: (§1)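 NCI 60-cell-line screen. Cells grown in RPMI1640 with 5% fetal calf serum and 2 mM L-glutamine, with inoculum density set by cell line. Preincubated 24 h, then given compound in DMSO at 10^-4 to 10^-8 M (five 10-fold steps) for 48 h continuous exposure. Growth measured by SRB protein assay. GI50, TGI and LC50 reported as –log molar.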

UO-31 = test: Growth inhibition of human UO31 cells after 48 hrs by SRB assay; assay type: functional; details: UO-31, 48 h; procedure, shortened: as §1
U-251 = test: Growth inhibition of human U251 cells after 48 hrs by SRB assay; assay type: functional; details: U-251, 48 h; procedure, shortened: as §1
[1] = Growth inhibition of human […] cells after 48 hrs by SRB assay; assay type: functional; procedure, shortened: as §1
CAKI-1 = test: Growth inhibition of human Caki1 cells after 48 hrs by SRB assay; assay type: functional; details: CAKI-1, 48 h; procedure, shortened: as §1
MOLT-4 = test: Growth inhibition of human MOLT4 cells after 48 hrs by SRB assay; assay type: functional; details: MOLT-4, 48 h; procedure, shortened: as §1
OVCAR-8 = test: Growth inhibition of human OVCAR8 cells after 48 hrs by SRB assay; assay type: functional; details: OVCAR-8, 48 h; procedure, shortened: as §1
PC-3 = test: Growth inhibition of human PC3 cells after 48 hrs by SRB assay; assay type: functional; details: PC-3, 48 h; procedure, shortened: as §1
SF-268 = test: Growth inhibition of human SF268 cells after 48 hrs by SRB assay; assay type: functional; details: SF-268, 48 h; procedure, shortened: as §1
OVCAR-4 = test: Growth inhibition of human OVCAR4 cells after 48 hrs by SRB assay; assay type: functional; details: OVCAR-4, 48 h; procedure, shortened: as §1
SK-MEL-28 = test: Growth inhibition of human SK-MEL-28 cells after 48 hrs by SRB assay; assay type: functional; details: SK-MEL-28, 48 h; procedure, shortened: as §1
K562 = test: Growth inhibition of human K562 cells after 48 hrs by SRB assay; assay type: functional; details: K562, 48 h; procedure, shortened: as §1
MCF7 = test: Growth inhibition of human MCF7 cells after 48 hrs by SRB assay; assay type: functional; details: MCF7, 48 h; procedure, shortened: as §1
SW-620 = test: Growth inhibition of human SW620 cells after 48 hrs by SRB assay; assay type: functional; details: SW-620, 48 h; procedure, shortened: as §1
HT-29 = test: Growth inhibition of human HT-29 cells after 48 hrs by SRB assay; assay type: functional; details: HT-29, 48 h; procedure, shortened: as §1
NCI-H460 = test: Cytotoxicity against human NCI-H460 cells after 72 hrs by SRB assay; assay type: functional, cell-based; details: NCI-H460, 72 h
Procedure, shortened: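 NCI-H460 (ATCC) cells seeded in 96-well plates in growth medium. Scalar drug concentrations added 24 h after plating, then 72 h exposure. Surviving cells stained with sulforhodamine B, OD read at 570 nm. IC50 (50% growth inhibition) fitted from dose–response curves. Mean ± SE of at least three independent experiments.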

SNB-75 = test: Growth inhibition of human SNB75 cells after 48 hrs by SRB assay; assay type: functional; details: SNB-75, 48 h; procedure, shortened: as §1
SK-OV-3 = test: Growth inhibition of human SKOV3 cells after 48 hrs by SRB assay; assay type: functional; details: SK-OV-3, 48 h; procedure, shortened: as §1
HCT-116 = test: Growth inhibition of human HCT116 cells after 48 hrs by SRB assay; assay type: functional; details: HCT-116, 48 h; procedure, shortened: as §1
SK-MEL-2 = test: Growth inhibition of human SK-MEL-2 cells after 48 hrs by SRB assay; assay type: functional; details: SK-MEL-2, 48 h; procedure, shortened: as §1
SR = test: Growth inhibition of human SR cells after 48 hrs by SRB assay; assay type: functional; procedure, shortened: as §1
COLO 205 = test: Growth inhibition of human COLO205 cells after 48 hrs by SRB assay; assay type: functional; details: COLO 205, 48 h; procedure, shortened: as §1
HOP-62 = test: Growth inhibition of human HOP62 cells after 48 hrs by SRB assay; assay type: functional; details: HOP-62, 48 h; procedure, shortened: as §1
DU-145 = test: Growth inhibition of human DU145 cells after 48 hrs by SRB assay; assay type: functional; details: DU-145, 48 h; procedure, shortened: as §1
SF-295 = test: Growth inhibition of human SF295 cells after 48 hrs by SRB assay; assay type: functional; details: SF-295, 48 h; procedure, shortened: as §1
SK-MEL-5 = test: Growth inhibition of human SK-MEL-5 cells after 48 hrs by SRB assay; assay type: functional; details: SK-MEL-5, 48 h; procedure, shortened: as §1
Malme-3M = test: Growth inhibition of human MALME-3M cells after 48 hrs by SRB assay; assay type: functional; details: read-out: pTGI (converted); procedure, shortened: as §1
BT-549 = test: Growth inhibition of human BT549 cells after 48 hrs by SRB assay; assay type: functional; details: BT-549, 48 h; procedure, shortened: as §1
M14 = test: Growth inhibition of human M14 cells after 48 hrs by SRB assay; assay type: functional; details: M14, 48 h; procedure, shortened: as §1
MDA-MB-435 = test: Growth inhibition of human MDA-MB-435 cells after 48 hrs by SRB assay; assay type: functional; details: MDA-MB-435, 48 h; procedure, shortened: as §1
TK-10 = test: Growth inhibition of human TK10 cells after 48 hrs by SRB assay; assay type: functional; details: TK-10, 48 h; procedure, shortened: as §1
CCRF-CEM = test: Growth inhibition of human CCRF-CEM cells after 48 hrs by SRB assay; assay type: functional; procedure, shortened: as §1
HCT-15 = test: Growth inhibition of human HCT15 cells after 48 hrs by SRB assay; assay type: functional; details: HCT-15, 48 h; procedure, shortened: as §1
SF-539 = test: Growth inhibition of human SF539 cells after 48 hrs by SRB assay; assay type: functional; details: SF-539, 48 h; procedure, shortened: as §1
NCI-H322M = test: Growth inhibition of human NCI-H322M cells after 48 hrs by SRB assay; assay type: functional; procedure, shortened: as §1
UACC-62 = test: Growth inhibition of human UACC62 cells after 48 hrs by SRB assay; assay type: functional; details: UACC-62, 48 h; procedure, shortened: as §1

SMILES: COc1cc(C2=NN(C(C)=O)C(c3cc(OC)c(OC)c(OC)c3)C2)ccc1O (centres undefined)
- GI50 (NCI-H522): 316 nM
- TGI (NCI-H522; read-out: pTGI (converted)): > 100000 nM
- GI50 (UO-31): 398 nM
- TGI (UO-31; read-out: pTGI (converted)): > 100000 nM
- GI50 (U-251): 398 nM
- TGI (U-251; read-out: pTGI (converted)): > 100000 nM
- GI50 [1]: 200 nM
- TGI ([1]; read-out: pTGI (converted)): 794 nM
- GI50 (CAKI-1): 316 nM
- TGI (CAKI-1; read-out: pTGI (converted)): > 100000 nM
- GI50 (MOLT-4): 398 nM
- TGI (MOLT-4; read-out: pTGI (converted)): > 100000 nM
- GI50 (OVCAR-8): 631 nM
- TGI (OVCAR-8; read-out: pTGI (converted)): > 100000 nM
- GI50 (PC-3): 251 nM
- TGI (PC-3; read-out: pTGI (converted)): > 100000 nM
- GI50 (SF-268): 631 nM
- TGI (SF-268; read-out: pTGI (converted)): > 100000 nM
- GI50 (OVCAR-4): 398 nM
- TGI (OVCAR-4; read-out: pTGI (converted)): > 100000 nM
- GI50 (SK-MEL-28): 501 nM
- TGI (SK-MEL-28; read-out: pTGI (converted)): > 100000 nM
- GI50 (K562): 398 nM
- TGI (K562; read-out: pTGI (converted)): > 100000 nM
- GI50 (MCF7): 251 nM
- TGI (MCF7; read-out: pTGI (converted)): > 100000 nM
- GI50 (SW-620): 316 nM
- TGI (SW-620; read-out: pTGI (converted)): > 100000 nM
- GI50 (HT-29): 316 nM
- TGI (HT-29; read-out: pTGI (converted)): > 100000 nM
- IC50 (NCI-H460): 210 nM
- GI50 (SNB-75): 251 nM
- TGI (SNB-75; read-out: pTGI (converted)): > 100000 nM
- GI50 (SK-OV-3): 316 nM
- TGI (SK-OV-3; read-out: pTGI (converted)): > 100000 nM
- GI50 (HCT-116): 398 nM
- TGI (HCT-116; read-out: pTGI (converted)): 50100 nM
- GI50 (SK-MEL-2): 501 nM
- TGI (SK-MEL-2; read-out: pTGI (converted)): > 100000 nM
- GI50 (SR): 50.1 nM
- TGI (SR; read-out: pTGI (converted)): 501 nM
- GI50 (COLO 205): 251 nM
- TGI (COLO 205; read-out: pTGI (converted)): 794 nM
- GI50 (HOP-62): 501 nM
- TGI (HOP-62; read-out: pTGI (converted)): > 100000 nM
- GI50 (DU-145): 316 nM
- TGI (DU-145; read-out: pTGI (converted)): 12600 nM
- GI50 (SF-295): 200 nM
- GI50 (SK-MEL-5): 63.1 nM
- TGI (SK-MEL-5; read-out: pTGI (converted)): 501 nM
- TGI (Malme-3M): > 100000 nM
- GI50 (BT-549): 631 nM
- TGI (BT-549; read-out: pTGI (converted)): > 100000 nM
- GI50 (M14): 398 nM
- TGI (M14; read-out: pTGI (converted)): > 100000 nM
- GI50 (MDA-MB-435): 50.1 nM
- TGI (MDA-MB-435; read-out: pTGI (converted)): 200 nM
- GI50 (TK-10): 631 nM
- TGI (TK-10; read-out: pTGI (converted)): > 100000 nM
- GI50 (CCRF-CEM): 316 nM
- TGI (CCRF-CEM; read-out: pTGI (converted)): 1000 nM
- GI50 (HCT-15): 398 nM
- TGI (HCT-15; read-out: pTGI (converted)): > 100000 nM
- GI50 (SF-539): 316 nM
- TGI (SF-539; read-out: pTGI (converted)): 1000 nM
- GI50 (NCI-H322M): 501 nM
- TGI (NCI-H322M; read-out: pTGI (converted)): > 100000 nM
- GI50 (UACC-62): 316 nM
- TGI (UACC-62; read-out: pTGI (converted)): > 100000 nM
